Source: PubChem (The Scripps Research Institute Molecular Screening Center)
TAAR1 antagonist – human TAAR1 antagonism | Q96RJ0 | CHO RD-HGA16 TAAR1, Fluo-8 calcium fluorescence, antagonist | inhibition, % at 3 µM | actives 1.5% (n = 360,000) | AID 624466;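 active = inhibition above a per-plate cutoff, the mean inhibition of test compounds on that plate plus 3 SD, cut at about 49% in these data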
Target sequence (Q96RJ0 whole entry, looked up): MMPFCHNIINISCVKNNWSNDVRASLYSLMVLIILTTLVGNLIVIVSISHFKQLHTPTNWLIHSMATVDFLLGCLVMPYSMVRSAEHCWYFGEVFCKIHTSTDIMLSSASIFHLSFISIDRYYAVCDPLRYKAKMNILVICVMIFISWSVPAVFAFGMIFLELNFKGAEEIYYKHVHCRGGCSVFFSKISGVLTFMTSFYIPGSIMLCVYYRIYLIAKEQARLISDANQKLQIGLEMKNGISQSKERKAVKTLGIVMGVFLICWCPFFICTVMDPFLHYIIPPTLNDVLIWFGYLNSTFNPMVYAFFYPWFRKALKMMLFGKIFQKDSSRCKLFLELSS
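Test system – hTAAR1-expressing CHO RD-HGA16 cells, Gα16-coupled · Reagent – β-PEA at EC80 concentration, post-compound challenge · Compound dosing – 3 µM, single point · Timing – 140 s kinetic read after compound, 140 s after agonist · Detection – Fluo-8 intracellular calcium dye fluorescence, real-time kinetic reads · Control set – DMSO and EC80 PEA controls · Repeats – n of 1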
GPR7 antagonist – blocks human GPR7 receptor signaling | GPR7-expressing cells, fluorescence antagonist assay | actives 1.1% (n = 290,000) | AID 1861 | inhibition, % at 4.4 µM; in the data active = inhibition above about 16%, passing the limit was not always enough;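 note: cells stimulated with the agonist NPW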
Target sequence (P48145 whole entry, looked up): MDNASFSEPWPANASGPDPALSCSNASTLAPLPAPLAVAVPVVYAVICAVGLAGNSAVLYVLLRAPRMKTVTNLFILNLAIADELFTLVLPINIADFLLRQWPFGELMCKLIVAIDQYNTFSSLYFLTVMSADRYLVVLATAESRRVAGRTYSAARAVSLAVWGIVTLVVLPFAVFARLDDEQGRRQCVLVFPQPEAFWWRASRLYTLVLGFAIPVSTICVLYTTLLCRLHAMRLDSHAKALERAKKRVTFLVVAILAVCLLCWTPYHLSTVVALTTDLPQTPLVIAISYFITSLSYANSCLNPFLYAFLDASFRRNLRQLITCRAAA
OX1R antag-1 – OX1R (human) antagonism; O43613; OX1R-expressing cells, FRET antagonist read-out; inhibition, % at 6.6 µM; actives 1.8% (n = 330,000); AID 485270; in the data active = inhibition mostly above about 38%, no sharp cut-off; inactive = mostly below about 40%
OX1R antag-2 – antagonists of human orexin 1 receptor | inhibition, % at 5 µM | actives 0.43% (n = 330,000) | CHO/OX1R cells, Fluo-8 calcium fluorescence, orexin A | O43613;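 active = inhibition above its plate's threshold, mean inhibition of all tested compounds on the plate plus 3 SD, cut at about 37% in these data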
TAAR1 agonist – agonists of human TAAR1; activation, % at 3 µM; actives 0.99% (n = 360,000); AID 624467; Q96RJ0; CHO RD-HGA16 TAAR1, Fluo-8 calcium fluorescence; vehicle wells 0%, saturating PEA agonist 100%;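 active = activation above the mean activation of all test compounds in the run plus 3 SD, cut at about 38% in these data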
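Assay system – CHO-derived RD-HGA16 cells with stable Gα16 and human TAAR1 · Compound dosing – one-point dosing at 3 µM (nominal) · Incubation – 17-24 h seeding, 75 min 37 °C dye, 30 min RT · Measured by – kinetic Fluo-8 calcium fluorescence · Control set – DMSO vehicle as 0%, PEA at EC100 as 100% · Repeats – single well for each compound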
CHO parental Ca – signal in parental CHO cells, OX1R antagonist counter-screen. parental CHO-K1, ATP-induced calcium, Fluo-8 fluorescence. inhibition, % at 5.6 µM. actives 0.63% (n = 330,000). AID 463079;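 active = inhibition above that plate's mean sample inhibition plus 3 SD, cut at about 26% in these data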
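Assay system – parental CHO cells · Reagent – ATP stimulus · Detection – intracellular calcium via Fluo-8 no-wash fluorescent dye · Evaluation – percent inhibition of ATP-evoked calcium rise, normalized to controls · Controls – ATP wells versus no-ATP DMSO wells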
TAAR1 ag confirm – human TAAR1 agonism, confirmed; AID 651783; activation, % at 3 µM; CHO RD-HGA16 TAAR1, Fluo-8 calcium fluorescence; scaled: DMSO 0%, maximal phenethylamine 100%; shares compounds with TAAR1 agonist; actives 82% (n = 2,400);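 active = activation above a cutoff set at the run's mean compound activation plus 3 SD, cut at about 39% in these data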
Ga16 ag counter – nonselective agonism, TAAR1 counter-screen | CHO-Ga16 parental, Fluo-8 calcium fluorescence; normalized to maximal ATP response, DMSO zero | shares compounds with TAAR1 agonist | activation, % at 3 µM | actives 50% (n = 2,400);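 active = activation above the run cutoff, the mean activation over all tested wells plus 3 SD, cut at about 12% in these data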
TAAR1 desens – human TAAR1 agonist that also desensitizes the receptor | shares compounds with TAAR1 agonist | CHO RD-HGA16 hTAAR1, Fluo-8 calcium, beta-PEA response inhibition | inhibition, % at 3 µM | actives 46% (n = 2,400) | AID 651951;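 active = inhibition above the run cutoff, the mean inhibition of all test compounds plus 3 SD, cut at about 49% in these data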;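 note: beta-PEA stimulus applied at its EC80; loss of beta-PEA calcium signal after compound pretreatment read as receptor desensitization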
Ga16 antag count – nonselective Ga16 antagonism, counter-screen; shares compounds with TAAR1 agonist; CHO-Ga16 ATP-induced calcium, Fluo-8 fluorescence; inhibition, % at 3 µM; actives 39% (n = 2,400); AID 651952;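 active = inhibition above the plate's mean compound inhibition plus 3 SD, computed per plate, cut at about 22% in these data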
Large screens that a line does not name were inactive (follow-up assays come after a bar, where shown). Only some compounds are listed: those with a hit (about 4.5% of all), similar ones and a draw of the others.

CCOC(=O)c1c(C)[nH]c(C)c1S(=O)(=O)N1c2ccccc2CC1C (stereo not drawn)	TAAR1 agonist 49 | TAAR1 ag confirm inactive | Ga16 ag counter inactive | TAAR1 desens inactive | Ga16 antag count inactive
O=C(c1ccccc1)c1ccc(OCC(O)CNCc2ccc(Cl)cc2)cc1 (stereo not drawn)	TAAR1 agonist 49.5 | TAAR1 ag confirm 48.1 | Ga16 ag counter 17.4 | TAAR1 desens inactive | Ga16 antag count 27.7
Clc1cccc(Cc2c(-c3ccccc3)nc3c4ccccc4ccn23)c1	none (no result: GPR7 antagonist, OX1R antag-1, OX1R antag-2, CHO parental Ca)
CCNC(=O)C1(C)CCCN(Cc2cc3ccccc3o2)C1 (stereo not drawn)	none (no result: GPR7 antagonist, OX1R antag-1, OX1R antag-2, CHO parental Ca)
COc1cccc(/C=N/Nc2snc(SC)c2C#N)c1O	TAAR1 antagonist 60, OX1R antag-1 60, TAAR1 agonist 75 | TAAR1 ag confirm 69 | Ga16 ag counter 52 | TAAR1 desens 82 | Ga16 antag count 44
COc1cc(CNCCc2ccccc2)cc(Br)c1OCC(=O)Nc1ccccc1C	TAAR1 antagonist 59.0, TAAR1 agonist 87.8 | TAAR1 ag confirm 92.0 | Ga16 ag counter 20.7 | TAAR1 desens 75.7 | Ga16 antag count 33.7
Nc1nc(N)c(N=O)c(Nc2cccc(Cl)c2)n1	TAAR1 agonist 67.8 (no result: GPR7 antagonist, OX1R antag-1, OX1R antag-2, CHO parental Ca) | TAAR1 ag confirm 127.9 | Ga16 ag counter 48.5 | TAAR1 desens 52.8 | Ga16 antag count inactive
C=CCN1C(=O)/C(=C/C=C2/N(CC)c3ccc(S(=O)(=O)N(C)C)cc3N2CC)SC1=S	TAAR1 antagonist 74.4, TAAR1 agonist 106.6 | TAAR1 ag confirm 90.1 | Ga16 ag counter 90.9 | TAAR1 desens 86.8 | Ga16 antag count 87.9
O=C(Cc1n[nH]c(=O)[nH]c1=O)N/N=C/c1ccccc1O	none (no result: TAAR1 antagonist, TAAR1 agonist) | Ga16 ag counter inactive | Ga16 antag count inactive
CCCN1C(=O)/C(=C\C=C2\N(CC)c3ccccc3C2(C)C)SC1=S	TAAR1 antagonist 65, TAAR1 agonist 69 (no result: OX1R antag-1, OX1R antag-2, CHO parental Ca) | TAAR1 ag confirm 50 | Ga16 ag counter 66 | TAAR1 desens 73 | Ga16 antag count 82
COCCN1Cc2cc(C(=O)OC)c3c(c2C1=O)c1cc(OC)ccc1n3S(C)(=O)=O	none (no result: GPR7 antagonist, OX1R antag-1, OX1R antag-2, CHO parental Ca)
O=[N+]([O-])c1ccn(-c2nc(-c3ccccc3)cc(C(F)(F)F)n2)n1	TAAR1 agonist 50 | TAAR1 ag confirm inactive | Ga16 ag counter inactive | TAAR1 desens inactive | Ga16 antag count inactive
COC(=O)C1=C(C)N(Cc2ccc(F)cc2)C(=S)NC1c1ccc(Cl)cc1 (stereo not drawn)	none (no result: GPR7 antagonist, OX1R antag-1, OX1R antag-2, CHO parental Ca)
COc1ccccc1Oc1ncnc2sccc12	none
O=C(NCc1cccs1)c1cccn2c(=O)c3sccc3nc12	none
CCOC(=O)CC(NC(=O)Cn1nnc(-c2ccccc2F)n1)c1ccc(OC)cc1 (stereo not drawn)	none
COC(=O)c1cc2c(c3c4cc(OC)ccc4n(S(=O)(=O)c4ccc(OC)cc4)c13)C(=O)N(Cc1ccccc1)C2	none (no result: GPR7 antagonist, OX1R antag-1, OX1R antag-2, CHO parental Ca)
CC1Cc2cc(S(=O)(=O)N3CCCCC3C)ccc2N1C(=O)C1CCC1 (stereo not drawn)	none
COc1ccc(C(=S)N2CCOCC2)cc1OC(=O)c1ccc([N+](=O)[O-])cc1[N+](=O)[O-]	none
CN1/C(=C\C=C2/SC(=S)NC2=O)C(C)(C)c2ccccc21	TAAR1 antagonist 109, OX1R antag-2 99, TAAR1 agonist 289, CHO parental Ca 95 | TAAR1 ag confirm 70 | Ga16 ag counter 85 | TAAR1 desens 85 | Ga16 antag count 86
CC1=C(C(=O)OCc2ccccc2)C(c2ccc(-c3ccccc3)cc2)NC(=O)N1CCCCCC(=O)O (stereo not drawn)	TAAR1 antagonist 92, TAAR1 agonist 95 | TAAR1 ag confirm inactive | Ga16 ag counter inactive | TAAR1 desens inactive | Ga16 antag count 29
COc1ccccc1CC(=O)NCCc1ccccc1	TAAR1 agonist 69 | TAAR1 ag confirm 85 | Ga16 ag counter inactive | TAAR1 desens 77 | Ga16 antag count inactive
COc1ccc(C(=O)NNC(=O)c2ccncc2)cc1[N+](=O)[O-]	none
N#CC1(Nc2cccc(Br)c2)C(=O)Nc2ccccc21 (stereo not drawn)	TAAR1 agonist 83 | TAAR1 ag confirm 54 | Ga16 ag counter 32 | TAAR1 desens 52 | Ga16 antag count 42
COc1ccc(C(=O)NCC(=O)N=Nc2c(O)n(Cc3ccccc3)c3ccccc23)cc1OC	none
